Results taken from PubChem BioAssay AID504358 (Southern Research Specialized Biocontainment Screening …, 2011).
Active and inactive are the calls of the source.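 How the source made its calls: active means compounds blocking phage killing of the bacteria by at least 50% at some tested dose; inactive means the rest.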

Key:
[1] = protection from K1F lysis, OD600 growth read-out – E. coli UTI89, K1F phage, C7 control, bacterial capsule biogenesis inhibitors, confirmation (AID 504358); conditions: E. coli UTI89 K1F phage lysis inhibition, OD600; for SI: measured here: selectivity index CC50/IC50, stronger effect = higher value
How it was run: (§1)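 Assay system – E. coli UTI89 K1 cells with K1F phage · Times – 1.25 h compound, then 3 h phage, 37 °C · Signal – absorbance at 600 nm, before infection and 3 h after · Read-out basis – phage lysis inferred from OD600 3 h after phage infection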

[2] = tested on: E. coli UTI89 K1F phage lysis inhibition, OD600; experiment: as above; conditions: for CC50: measured here: cytotoxicity
How it was run: as §1

SMILES | outcome [1] | IC50 [2] | CC50 [2] | SI [1]
COc1ccc(OC)c(-c2cc(C(=O)O)c3cc4ccccc4cc3n2)c1 | inactive |  |  | 
O=C(Nc1ccncc1)c1ccc2ncsc2c1 |  | 3 µM | > 100 µM | > 33
COc1ccc2nc(NC(=O)c3ccc(Br)s3)sc2c1 |  | 10.6 µM | > 100 µM | > 9.4
Cc1cc(C)c2c(=O)c(-c3cc(C(=O)O)c4cc5ccccc5cc4n3)coc2c1 | inactive |  |  | 
O=C(NCc1cc([N+](=O)[O-])ccc1O)c1cccnc1Sc1ccccc1 |  |  | > 100 µM | 
Cc1ccc(C2c3c(oc4cc(C)c(C)cc4c3=O)C(=O)N2CCCN2CCOCC2)cc1 (stereo unspecified) | inactive |  | 44.4 µM | 
CC1=NN2C(=N)/C(=C\c3ccc(SCc4ccco4)o3)C(=O)N=C2S1 |  | 22.6 µM | > 100 µM | 4.4
O=C(COc1ccc(Cl)cc1Cl)Nc1ccc(C(=O)Nc2ccccc2C(=O)O)cc1 |  |  | 45.3 µM | 
O=C(ONc1ccc(N=NC(=O)c2ccccc2O)cc1)c1ccccc1 |  | 3.3 µM | 45.1 µM | 13.7
C=CCOc1ccc(C2c3c(oc4ccccc4c3=O)C(=O)N2CCCN2CCOCC2)cc1 (stereo unspecified) | inactive |  | > 100 µM | 
O=C(NCc1cc([N+](=O)[O-])ccc1O)c1cccnc1Sc1ccccc1Cl |  | 26.1 µM | > 100 µM | > 3.8
CC1(C(=O)O)CCC(C(=O)Nc2ccc3ccccc3c2)C1(C)C (stereo unspecified) |  | 69.8 µM | > 100 µM | > 1.4
O=C(O)c1cc(-c2cccc(Cl)c2)nc2cc3ccccc3cc12 | inactive |  |  | 
CCOc1ccc(-c2cc(NC(=O)c3c(F)cccc3F)c(C(=O)O)s2)cc1 |  | 6.2 µM | 66.7 µM | 10.8
O=C(O)c1cc(-c2c[nH]c3ccccc23)nc2cc3ccccc3cc12 | inactive |  |  | 
